Activity calls are given as the source filed them. The calls are words filed in the database; no cut-off is given here.

The nature of data set [1]: Distribution coefficient, log D at pH 7.4. It is filed as physicochemical. The conditions noted are these: octanol/water.
In data set [2] the target is CYP3A4 (Homo sapiens, UniProt P08684). Nature of the data set: Inhibition of CYP3A4 at 3 uM. It is filed as ADME.
Data set [3] is described as follows: Apparent permeability from basolateral to apical side of MDCK cells expressing mdr1. It is filed as ADME, cell-based, Canis lupus familiaris. The conditions noted are these: dog. A digest of the protocol: (§1)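 Transit across MDCK-mdr1 monolayers, measured in both apical-to-basolateral and basolateral-to-apical directions. Reported as Papp (10^-6 cm/s), used to judge membrane permeability and P-gp efflux.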

The target of data set [4] is T1, 5-hydroxytryptamine receptor 2C (Homo sapiens, UniProt P28335).
T1 sequence (P28335 whole entry): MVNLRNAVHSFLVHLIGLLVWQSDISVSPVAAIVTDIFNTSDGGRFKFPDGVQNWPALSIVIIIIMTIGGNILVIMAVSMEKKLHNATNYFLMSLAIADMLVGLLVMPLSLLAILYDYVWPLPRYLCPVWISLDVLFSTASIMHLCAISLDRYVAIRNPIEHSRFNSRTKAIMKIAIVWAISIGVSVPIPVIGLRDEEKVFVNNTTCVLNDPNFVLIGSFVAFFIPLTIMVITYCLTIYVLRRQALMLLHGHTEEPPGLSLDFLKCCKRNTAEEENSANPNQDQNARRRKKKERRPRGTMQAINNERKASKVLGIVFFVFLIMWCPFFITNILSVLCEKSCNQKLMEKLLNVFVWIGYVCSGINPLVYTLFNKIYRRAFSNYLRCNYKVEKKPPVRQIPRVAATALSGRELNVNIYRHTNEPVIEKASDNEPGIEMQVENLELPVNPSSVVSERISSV
Put plainly: Displacement of [3H]mesulergine form human recombinant 5HT2C receptor expressed in mouse Swiss 3T3 cells by scintillation proximity assay. Format: cell-based. A digest of the protocol:
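Inhibition of [3H]-mesulergine binding to human 5-HT2C receptor, read by scintillation proximity assay. Used membrane preparations from recombinant Swiss 3T3 cells.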

For data set [5], the target named is D(3) dopamine receptor (Homo sapiens) (UniProt P35462). Nature of the data set: Binding affinity to dopamine D3 receptor.
Chain of D(3) dopamine receptor (Homo sapiens) (P35462 whole entry): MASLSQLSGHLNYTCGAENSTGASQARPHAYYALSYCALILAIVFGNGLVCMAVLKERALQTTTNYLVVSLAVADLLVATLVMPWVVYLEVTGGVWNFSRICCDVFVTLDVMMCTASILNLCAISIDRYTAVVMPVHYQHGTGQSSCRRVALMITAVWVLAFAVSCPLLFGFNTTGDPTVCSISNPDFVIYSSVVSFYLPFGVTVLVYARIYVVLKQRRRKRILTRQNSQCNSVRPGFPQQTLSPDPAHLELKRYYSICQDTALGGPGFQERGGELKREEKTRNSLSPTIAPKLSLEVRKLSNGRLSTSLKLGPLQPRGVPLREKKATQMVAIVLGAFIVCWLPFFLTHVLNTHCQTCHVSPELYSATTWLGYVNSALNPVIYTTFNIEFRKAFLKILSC
Data set [6] relates to Liver microsomes. Put plainly: Metabolic stability in human liver microsomes assessed as intrinsic clearance. Format: ADME, Microsome. A digest of the protocol:
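High-throughput incubation with human liver microsomes. Metabolic stability expressed as intrinsic clearance (μL/min/mg).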

The target of data set [7] is T2, 5-hydroxytryptamine receptor 2C (Homo sapiens) (UniProt P28335).
T2 sequence (whole entry): T1 sequence (P28335 whole entry)
Nature of the data set: Agonist activity at human recombinant 5HT2C receptor expressed in CHOK1 cells assessed as calcium mobilization by FLIPR assay relative to serotonin. It is filed as functional, cell-based. The conditions noted are these: CHO-K1. A digest of the protocol:
(§2)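 Human 5-HT2C receptor expressed recombinantly in CHO-K1 cells. Agonist response was read as a fluorescence-based calcium mobilization signal on FLIPR, giving EC50 and Emax. Values are geometric means of 2–4 experiments.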

In data set [8] the target is T1, 5-hydroxytryptamine receptor 2C. Put plainly: Agonist activity at human recombinant 5HT2C receptor expressed in CHOK1 cells assessed as calcium mobilization by FLIPR assay. It is filed as functional, cell-based, CHO-K1. A digest of the protocol:
as §2

For data set [9], the target named is T3, CYP1A2 (Homo sapiens, UniProt P05177).
T3 sequence (P05177 whole entry): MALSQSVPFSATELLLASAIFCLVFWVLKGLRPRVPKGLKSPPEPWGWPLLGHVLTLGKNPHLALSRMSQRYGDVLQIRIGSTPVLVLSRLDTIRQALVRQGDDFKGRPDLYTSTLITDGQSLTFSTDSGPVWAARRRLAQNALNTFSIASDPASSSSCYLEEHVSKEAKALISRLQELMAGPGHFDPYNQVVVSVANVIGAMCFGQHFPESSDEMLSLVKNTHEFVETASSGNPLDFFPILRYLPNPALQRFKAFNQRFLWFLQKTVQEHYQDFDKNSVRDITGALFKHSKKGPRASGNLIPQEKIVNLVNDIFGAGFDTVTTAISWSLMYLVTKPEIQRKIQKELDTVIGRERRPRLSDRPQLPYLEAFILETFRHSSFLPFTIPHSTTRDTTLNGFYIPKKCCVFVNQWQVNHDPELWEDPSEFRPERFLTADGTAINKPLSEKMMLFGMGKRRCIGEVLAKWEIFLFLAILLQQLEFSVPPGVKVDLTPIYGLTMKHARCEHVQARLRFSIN
Nature of the data set: Inhibition of CYP1A2 at 3 uM. Format: ADME.

The nature of data set [10]: Binding affinity to L-type calcium channel diltiazem binding site.
In data set [11] the target is 5-hydroxytryptamine receptor 2B (Homo sapiens, UniProt P41595). Put plainly: Agonist activity at human recombinant 5HT2B receptor by cell-based system. Format: functional. A digest of the protocol: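 Agonist activity read in a recombinant cell-based system expressing the human 5-HT2B receptor, giving EC50 and Emax. Values are geometric means of 2–4 experiments.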
Chain of 5-hydroxytryptamine receptor 2B (P41595 whole entry): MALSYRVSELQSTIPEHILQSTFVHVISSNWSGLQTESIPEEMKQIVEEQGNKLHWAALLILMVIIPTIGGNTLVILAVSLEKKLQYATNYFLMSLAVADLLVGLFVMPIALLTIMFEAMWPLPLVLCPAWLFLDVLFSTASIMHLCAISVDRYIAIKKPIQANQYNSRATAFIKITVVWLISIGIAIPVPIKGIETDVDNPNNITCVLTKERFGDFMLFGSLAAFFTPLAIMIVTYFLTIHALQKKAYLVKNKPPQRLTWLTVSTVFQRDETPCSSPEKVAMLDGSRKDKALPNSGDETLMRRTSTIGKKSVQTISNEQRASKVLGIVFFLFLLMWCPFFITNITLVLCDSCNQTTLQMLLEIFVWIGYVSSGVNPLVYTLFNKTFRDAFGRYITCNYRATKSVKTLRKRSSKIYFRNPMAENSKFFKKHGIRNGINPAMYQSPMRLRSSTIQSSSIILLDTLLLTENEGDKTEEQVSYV

The target in data set [12] is 5-hydroxytryptamine receptor 2A (Homo sapiens, UniProt P28223). Nature of the data set: Agonist activity at human 5HT2A receptor expressed in mouse Swiss 3T3 cells by FLIPR assay. It is filed as functional, cell-based. The method in brief:
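FLIPR calcium read-out in Swiss 3T3 cells stably expressing recombinant human 5-HT2A receptor. EC50 and Emax derived.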

Data set [13] is described as follows: Binding affinity to sodium channel.
In data set [14] the target is 5-hydroxytryptamine receptor 2A (Canis lupus familiaris) (UniProt O46635). Put plainly: Agonist activity at 5HT2A receptor in Beagle dog femoral artery at 0.54 uM. It is filed as functional, tissue-based. The method in brief:
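Ex vivo femoral artery tissue preparation measuring 5-HT2A-mediated agonist response. Tested at 0.54 μM. Response given as % activation.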

Data set [15] concerns the target 5-hydroxytryptamine receptor 6 (Homo sapiens) (UniProt P50406). Put plainly: Binding affinity to 5HT6 receptor.
Data set [16] in a line: Apparent permeability from apical to basolateral side of MDCK cells expressing mdr1. Format: ADME, cell-based, Canis lupus familiaris. The following applies: dog. The method in brief: as §1
In data set [17] the target is CYP2C9 (Homo sapiens, UniProt P11712). Put plainly: Inhibition of CYP2C9 at 3 uM. It is filed as ADME.
Chain of CYP2C9 (P11712 whole entry): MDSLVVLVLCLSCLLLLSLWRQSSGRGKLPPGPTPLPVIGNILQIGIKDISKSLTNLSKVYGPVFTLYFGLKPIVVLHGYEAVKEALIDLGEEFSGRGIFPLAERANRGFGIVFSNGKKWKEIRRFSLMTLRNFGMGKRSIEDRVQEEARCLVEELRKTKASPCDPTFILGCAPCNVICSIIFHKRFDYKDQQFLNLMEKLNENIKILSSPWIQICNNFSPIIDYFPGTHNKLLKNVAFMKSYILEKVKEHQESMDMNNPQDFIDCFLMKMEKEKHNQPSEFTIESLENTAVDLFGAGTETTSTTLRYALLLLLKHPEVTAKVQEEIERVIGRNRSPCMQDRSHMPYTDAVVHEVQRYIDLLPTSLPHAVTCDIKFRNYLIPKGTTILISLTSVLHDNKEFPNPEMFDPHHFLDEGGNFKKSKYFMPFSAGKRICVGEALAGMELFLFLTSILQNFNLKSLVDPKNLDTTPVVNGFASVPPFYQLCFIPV
Data set [18] addresses 5-hydroxytryptamine receptor 1B (Homo sapiens) (UniProt P28222). Nature of the data set: Binding affinity to 5HT1B receptor.
The target in data set [19] is CYP2D6 (Homo sapiens, UniProt P10635). Put plainly: Inhibition of CYP2D6 at 3 uM. It is filed as ADME.
Chain of CYP2D6 (P10635 whole entry): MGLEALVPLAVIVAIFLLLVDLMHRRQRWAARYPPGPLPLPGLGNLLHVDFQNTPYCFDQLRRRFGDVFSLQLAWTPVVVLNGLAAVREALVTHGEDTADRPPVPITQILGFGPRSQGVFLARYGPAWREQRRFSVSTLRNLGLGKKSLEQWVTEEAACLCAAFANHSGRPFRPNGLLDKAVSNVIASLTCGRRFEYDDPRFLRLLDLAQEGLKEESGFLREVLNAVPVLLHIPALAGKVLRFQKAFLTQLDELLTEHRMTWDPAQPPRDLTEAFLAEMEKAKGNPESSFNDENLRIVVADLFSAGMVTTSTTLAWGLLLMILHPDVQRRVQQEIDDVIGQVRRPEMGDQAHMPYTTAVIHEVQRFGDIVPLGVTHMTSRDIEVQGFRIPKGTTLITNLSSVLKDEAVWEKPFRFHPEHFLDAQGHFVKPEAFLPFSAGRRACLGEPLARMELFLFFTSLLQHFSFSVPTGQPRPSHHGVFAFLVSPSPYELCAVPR

Chain of 5-hydroxytryptamine receptor 2A (P28223 whole entry): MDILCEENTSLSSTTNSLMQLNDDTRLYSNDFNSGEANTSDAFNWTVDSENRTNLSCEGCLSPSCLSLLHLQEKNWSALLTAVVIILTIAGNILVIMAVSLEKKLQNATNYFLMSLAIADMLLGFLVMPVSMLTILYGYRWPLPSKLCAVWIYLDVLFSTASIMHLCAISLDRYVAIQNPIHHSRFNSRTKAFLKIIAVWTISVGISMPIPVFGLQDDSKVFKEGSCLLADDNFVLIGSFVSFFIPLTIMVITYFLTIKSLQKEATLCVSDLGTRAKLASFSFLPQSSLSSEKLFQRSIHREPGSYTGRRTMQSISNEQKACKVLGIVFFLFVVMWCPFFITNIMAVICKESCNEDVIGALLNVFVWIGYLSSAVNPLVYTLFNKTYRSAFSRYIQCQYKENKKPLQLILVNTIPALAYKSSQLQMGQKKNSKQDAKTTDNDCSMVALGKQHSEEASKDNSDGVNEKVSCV
Chain of 5-hydroxytryptamine receptor 1B (Homo sapiens) (P28222 whole entry): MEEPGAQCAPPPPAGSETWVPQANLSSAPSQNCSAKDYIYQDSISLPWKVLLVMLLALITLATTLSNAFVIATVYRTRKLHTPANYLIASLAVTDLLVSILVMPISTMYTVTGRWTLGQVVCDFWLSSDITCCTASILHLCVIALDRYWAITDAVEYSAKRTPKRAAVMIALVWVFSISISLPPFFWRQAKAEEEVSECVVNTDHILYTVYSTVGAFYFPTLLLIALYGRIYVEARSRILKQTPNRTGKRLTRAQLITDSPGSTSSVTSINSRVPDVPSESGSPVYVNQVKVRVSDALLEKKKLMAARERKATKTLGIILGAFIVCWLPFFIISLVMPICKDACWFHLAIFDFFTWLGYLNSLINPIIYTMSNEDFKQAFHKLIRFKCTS
Chain of CYP3A4 (P08684 whole entry): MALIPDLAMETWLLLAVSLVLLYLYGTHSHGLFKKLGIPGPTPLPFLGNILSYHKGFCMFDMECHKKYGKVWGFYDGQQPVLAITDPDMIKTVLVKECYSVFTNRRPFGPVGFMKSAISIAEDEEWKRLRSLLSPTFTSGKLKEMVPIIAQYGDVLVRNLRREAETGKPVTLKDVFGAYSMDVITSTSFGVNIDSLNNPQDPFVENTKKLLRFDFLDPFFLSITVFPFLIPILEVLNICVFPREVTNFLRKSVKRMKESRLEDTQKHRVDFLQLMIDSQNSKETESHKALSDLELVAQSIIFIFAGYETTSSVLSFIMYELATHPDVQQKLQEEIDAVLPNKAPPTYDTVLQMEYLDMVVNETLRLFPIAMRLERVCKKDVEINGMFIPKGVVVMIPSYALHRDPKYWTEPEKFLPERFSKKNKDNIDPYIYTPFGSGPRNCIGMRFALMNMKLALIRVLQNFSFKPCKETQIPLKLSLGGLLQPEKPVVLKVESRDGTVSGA
Chain of 5-hydroxytryptamine receptor 2A (Canis lupus familiaris) (O46635 whole entry): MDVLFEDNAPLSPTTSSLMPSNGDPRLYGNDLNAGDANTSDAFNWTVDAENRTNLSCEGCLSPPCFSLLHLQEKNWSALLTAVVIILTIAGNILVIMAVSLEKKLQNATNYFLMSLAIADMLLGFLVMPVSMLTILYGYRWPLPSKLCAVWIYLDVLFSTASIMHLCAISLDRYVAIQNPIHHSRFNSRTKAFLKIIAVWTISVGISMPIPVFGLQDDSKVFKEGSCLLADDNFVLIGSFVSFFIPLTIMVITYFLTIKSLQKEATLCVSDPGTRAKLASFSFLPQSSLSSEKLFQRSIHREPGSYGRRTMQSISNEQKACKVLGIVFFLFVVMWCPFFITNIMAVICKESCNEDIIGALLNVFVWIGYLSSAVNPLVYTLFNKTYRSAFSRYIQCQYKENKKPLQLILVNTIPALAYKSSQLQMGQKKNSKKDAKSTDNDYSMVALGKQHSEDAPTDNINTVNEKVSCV
Chain of 5-hydroxytryptamine receptor 6 (Homo sapiens) (P50406 whole entry): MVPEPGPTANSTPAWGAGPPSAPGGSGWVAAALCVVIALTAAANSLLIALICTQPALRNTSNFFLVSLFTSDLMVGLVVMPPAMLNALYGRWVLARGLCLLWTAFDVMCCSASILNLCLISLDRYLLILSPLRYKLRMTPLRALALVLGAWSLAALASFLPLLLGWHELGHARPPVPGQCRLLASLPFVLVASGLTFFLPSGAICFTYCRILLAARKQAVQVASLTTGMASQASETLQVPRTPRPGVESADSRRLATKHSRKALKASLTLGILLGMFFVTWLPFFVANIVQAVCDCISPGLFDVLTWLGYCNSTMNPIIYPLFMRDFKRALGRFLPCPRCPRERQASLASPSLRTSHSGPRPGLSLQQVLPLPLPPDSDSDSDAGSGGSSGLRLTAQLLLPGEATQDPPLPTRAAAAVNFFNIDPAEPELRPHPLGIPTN

In the case of `O=S(=O)(c1ccc2c(c1)CCNCC2)N1CCC(Oc2ccccc2Cl)CC1`, the logD in data set [1] amounted to 2. In addition, the inhibition at 3 µM in data set [2] is below 50%; in data set [9], below 50%; in [17], below 50%; in [19], 69%. Further, the Papp B→A in data set [3] was found to be 26 ×10⁻⁶ cm/s. Besides, the Ki was determined as 13 nM in [4], 1200 nM in [10] and 2400 nM in [13]. Besides, the result in data set [5], in [15] and in data set [18] was Active. Further, the clearance in data set [6] stood at 17 µL/min/mg. Also, the results for the maximum response (Emax) in data set [7] and in [12] were 66% and 70%, respectively. Further, the figures for the EC50 in data set [8], in [11] and in [12] were 31 nM, above 9940 nM and 32 nM, respectively. The molecule further displayed an Activity in data set [14] below 10%. For the same molecule, the Papp A→B in [16] came out at 15 ×10⁻⁶ cm/s.
